Experimental data reported in ChEMBL document CHEMBL3526015, “Metabolism of the c-Fos/activator protein-1 inhibitor T-5224 by multiple human UDP-glucuronosyltransferase isoforms” (Drug Metab Dispos, 2011).

Assays:
Format in all cases: ADME
[1] = substrate: O=C(O)CCc1cc(C(=O)c2ccc(OC3CCCC3)cc2O)ccc1OCc1ccc2c(O)noc2c1; test: Drug metabolism assessed as human UGT1A3-mediated T-5224 acyl O-glucuronide formation after 10 to 60 mins in presence of UDP-glucuronic acid by HPLC method
How it was run: (§1)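 Kinetics used recombinant UGT1A1, 1A3 or 1A8 (0.1 mg protein/mL) with T-5224 at 1–50 μM, 2 mM UDPGA and 60 min at 37°C, in triplicate. G2/G3 were measured by HPLC at 290 nm and fitted to a substrate-inhibition model (Vmax, Km, Ksi). UGT content was quantified by immunoblot, and kcat = Vmax/E0 was derived from it.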

[2] = substrate: O=C(O)CCc1cc(C(=O)c2ccc(OC3CCCC3)cc2O)ccc1OCc1ccc2c(O)noc2c1; test: Drug metabolism assessed as human UGT1A3-mediated T-5224 hydroxyl O-glucuronide formation after 10 to 60 mins in presence of UDP-glucuronic acid by HPLC method; how it was run: as §1
[3] = substrate: O=C(O)CCc1cc(C(=O)c2ccc(OC3CCCC3)cc2O)ccc1OCc1ccc2c(O)noc2c1; test: Drug metabolism assessed as Kcat to Km ratio for human UGT1A3-mediated T-5224 acyl O-glucuronide formation per mg protein after 10 to 60 mins in presence of UDP-glucuronic acid by HPLC method; how it was run: as §1
[4] = substrate: O=C(O)CCc1cc(C(=O)c2ccc(OC3CCCC3)cc2O)ccc1OCc1ccc2c(O)noc2c1; test: Drug metabolism assessed as Kcat to Km ratio for human UGT1A3-mediated T-5224 hydroxyl O-glucuronide formation per mg protein after 10 to 60 mins in presence of UDP-glucuronic acid by HPLC method; how it was run: as §1
[5] = substrate: O=C(O)CCc1cc(C(=O)c2ccc(OC3CCCC3)cc2O)ccc1OCc1ccc2c(O)noc2c1; test: Drug metabolism assessed as human UGT1A1-mediated T-5224 hydroxyl O-glucuronide formation after 10 to 60 mins in presence of UDP-glucuronic acid by HPLC method
How it was run: (§2)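 Recombinant human UGT1A1 from baculovirus-infected insect cells, 0.1 mg protein/mL, in 50 mM Tris-HCl pH 7.5 with 8 mM MgCl2 and alamethicin. T-5224 at 10–50 μM (2% DMSO final). After 5 min preincubation at 37°C, 2 mM UDPGA starts the reaction; 60 min at 37°C, stopped with acetonitrile. Glucuronides quantified by HPLC-UV at 290 nm, triplicate points. Substrate-inhibition fit gives Vmax, Km and Ksi. kcat = Vmax/E0, with UGT content taken from immunoblot.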

[6] = substrate: O=C(O)CCc1cc(C(=O)c2ccc(OC3CCCC3)cc2O)ccc1OCc1ccc2c(O)noc2c1; test: Drug metabolism assessed as human UGT1A1-mediated T-5224 acyl O-glucuronide formation after 10 to 60 mins in presence of UDP-glucuronic acid by HPLC method; how it was run: as §2
[7] = substrate: O=C(O)CCc1cc(C(=O)c2ccc(OC3CCCC3)cc2O)ccc1OCc1ccc2c(O)noc2c1; test: Drug metabolism assessed as Kcat to Km ratio for human UGT1A1-mediated T-5224 acyl O-glucuronide formation per mg protein after 10 to 60 mins in presence of UDP-glucuronic acid by HPLC method; how it was run: as §2
[8] = substrate: O=C(O)CCc1cc(C(=O)c2ccc(OC3CCCC3)cc2O)ccc1OCc1ccc2c(O)noc2c1; test: Drug metabolism assessed as Kcat to Km ratio for human UGT1A1-mediated T-5224 hydroxyl O-glucuronide formation per mg protein after 10 to 60 mins in presence of UDP-glucuronic acid by HPLC method; how it was run: as §2

Protein	Km [1]	kcat [1]	Km [2]	kcat [2]	kcat/Km [3]	kcat/Km [4]	Km [5]	kcat [5]	Km [6]	kcat [6]	kcat/Km [7]	kcat/Km [8]
UDP-glucuronosyltransferase 1A3 (Homo sapiens) (protein) MATGLQVPLPWLATGLLLLLSVQPWAESGKVLVVPIDGSHWLSMREVLRELHARGHQAVVLTPEVNMHIKEENFFTLTTYAISWTQDEFDRHVLGHTQLYFETEHFLKKFFRSMAMLNNMSLVYHRSCVELLHNEALIRHLNATSFDVVLTDPVNLCAAVLAKYLSIPTVFFLRNIPCDLDFKGTQCPNPSSYIPRLLTTNSDHMTFMQRVKNMLYPLALSYICHAFSAPYASLASELFQREVSVVDILSHASVWLFRGDFVMDYPRPIMPNMVFIGGINCANRKPLSQEFEAYINASGEHGIVVFSLGSMVSEIPEKKAMAIADALGKIPQTVLWRYTGTRPSNLANNTILVKWLPQNDLLGHPMTRAFITHAGSHGVYESICNGVPMVMMPLFGDQMDNAKRMETKGAGVTLNVLEMTSEDLENALKAVINDKSYKENIMRLSSLHKDRPVEPLDLAVFWVEFVMRHKGAPHLRPAAHDLTWYQYHSLDVIGFLLAVVLTVAFITFKCCAYGYRKCLGKKGRVKKAHKSKTH	7.21 µM	0.00182 s⁻¹	17.9 µM	0.0138 s⁻¹	252 M⁻¹ s⁻¹	774 M⁻¹ s⁻¹	–	–	–	–	–	–
UDP-glucuronosyltransferase 1A1 (Homo sapiens) (protein) MAVESQGGRPLVLGLLLCVLGPVVSHAGKILLIPVDGSHWLSMLGAIQQLQQRGHEIVVLAPDASLYIRDGAFYTLKTYPVPFQREDVKESFVSLGHNVFENDSFLQRVIKTYKKIKKDSAMLLSGCSHLLHNKELMASLAESSFDVMLTDPFLPCSPIVAQYLSLPTVFFLHALPCSLEFEATQCPNPFSYVPRPLSSHSDHMTFLQRVKNMLIAFSQNFLCDVVYSPYATLASEFLQREVTVQDLLSSASVWLFRSDFVKDYPRPIMPNMVFVGGINCLHQNPLSQEFEAYINASGEHGIVVFSLGSMVSEIPEKKAMAIADALGKIPQTVLWRYTGTRPSNLANNTILVKWLPQNDLLGHPMTRAFITHAGSHGVYESICNGVPMVMMPLFGDQMDNAKRMETKGAGVTLNVLEMTSEDLENALKAVINDKSYKENIMRLSSLHKDRPVEPLDLAVFWVEFVMRHKGAPHLRPAAHDLTWYQYHSLDVIGFLLAVVLTVAFITFKCCAYGYRKCLGKKGRVKKAHKSKTH	–	–	–	–	–	–	5.56 µM	0.00158 s⁻¹	7.91 µM	0.0072 s⁻¹	903 M⁻¹ s⁻¹	284 M⁻¹ s⁻¹
